Experimental data reported in ChEMBL document CHEMBL4376807, “Hydroxamic Acid Derivatives of β-Carboline/Hydroxycinnamic Acid Hybrids Inducing Apoptosis and Autophagy through the PI3K/Akt/mTOR Pathways” (J Nat Prod, 2019).
pIC50: −log10 of the molar value. Calls of active or inactive are those of the source. The rule behind the calls is not given here.

What was measured:
Histone deacetylase 8 = target: T1, Histone deacetylase 8 (Homo sapiens, UniProt Q9BY41); test: Inhibition of human HDAC8 using Boc-Lys (Ac)-AMC as substrate incubated for 60 mins by fluorimetric assay
T1 sequence (Q9BY41 whole entry): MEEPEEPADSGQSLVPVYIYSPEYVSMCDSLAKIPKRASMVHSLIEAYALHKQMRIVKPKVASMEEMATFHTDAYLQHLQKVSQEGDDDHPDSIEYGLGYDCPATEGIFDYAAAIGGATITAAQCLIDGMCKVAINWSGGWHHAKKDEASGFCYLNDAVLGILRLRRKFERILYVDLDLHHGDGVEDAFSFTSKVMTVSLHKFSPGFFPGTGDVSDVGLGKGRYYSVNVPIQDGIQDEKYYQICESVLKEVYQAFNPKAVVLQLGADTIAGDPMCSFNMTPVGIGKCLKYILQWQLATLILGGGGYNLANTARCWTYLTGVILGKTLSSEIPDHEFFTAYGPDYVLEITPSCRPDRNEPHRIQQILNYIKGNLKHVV

Bel7402/5-FU = test: Antiproliferative activity against human Bel7402/5-FU cells at 0.2 to 5 uM after 72 hrs by MTT assay; type: functional, cell-based
Method in brief: (§1)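 Cells grown in DMEM with 10% heat-inactivated FBS, penicillin/streptomycin, 37 °C, 5% CO2. Seeded at 10^4 cells/mL overnight, then exposed to a range of compound concentrations for 72 h; 0.1% DMSO negative control. MTT (5 mg/mL stock) added, absorbance read at 570 nm; percent inhibition from three independent experiments, mean ± SD.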

Histone deacetylase 3 = Histone deacetylase 3 (Homo sapiens, UniProt O15379); test: Inhibition of human HDAC3 using Boc-Lys (Ac)-AMC as substrate incubated for 60 mins by fluorimetric assay
Bel-7402 [1] = test: Effect on AKT expression in human Bel7402 cells at 1 to 2.5 uM after 24 to 72 hrs by Western blot analysis; type: ADME, cell-based; details: bel-7402, 2.5 µM
Method in brief: (§2)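 Bel7402 cells (1.5 × 10^5/mL) exposed to compound at 1.0 and 2.5 μM for 24 or 72 h. Lysates (0.05 mg/lane) separated on 12% SDS-PAGE and blotted to nitrocellulose. Probed for total Akt, phospho-Akt (Ser473), total mTOR and phospho-mTOR, HRP secondary, chemiluminescent detection. Quantified from three separate assays, mean ± SD.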

Bel-7402 [2] = test: Induction of apoptosis in human Bel7402 cells assessed as annexin-V positive cells at 1 uM after 72 hrs by Annexin-V/PI staining based flow cytometry relative to control; type: functional
Method in brief: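 Bel7402 cells (10 000) cultured overnight, then exposed to compound at 1.0 or 5.0 μM, or vehicle, for 72 h. Harvested, stained with annexin-V APC and 7-AAD for 15 min. Apoptotic percentage measured by flow cytometry (APC ex 633/em 660 nm; 7-AAD ex 488/em 647 nm). Three separate assays, mean ± SD.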

[3] = target: T2, Histone deacetylase (Homo sapiens) (UniProt Q13547+O15379+Q9UBN7+Q92769+Q9UQL6+Q8WUI4+Q9BY41+Q96DB2+P56524+Q9UKV0+Q969S8); test: Inhibition of HDAC in human Bel7402 cells assessed as increase in acetylated histone h3 expression incubated for 72 hrs by Western blot analysis; type: cell-based
Method in brief: (§3)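 Bel7402 cells exposed to vehicle or compound (1.0 and 3.0 μM) for 72 h, with SAHA 5.0 μM as reference. Lysates (0.05 mg/lane) run on 12% SDS-PAGE and transferred to nitrocellulose. Probed with anti-acetyl-H3 and anti-acetyl-α-tubulin, HRP secondary, chemiluminescence. Quantified from three separate assays, mean ± SD.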

Bel-7402 [4] = test: Antiproliferative activity against human Bel7402 cells at 0.2 to 5 uM after 72 hrs by MTT assay; type: functional, cell-based; method in brief: as §1
Bel-7402 [5] = test: Induction of autophagy in human Bel7402 cells assessed as upregulation of LC3-2 level at 5 uM after 24 to 72 hrs by Western blot analysis; type: functional, cell-based
Method in brief: (§4)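 Bel7402 cells (1.5 × 10^5/mL) exposed to compound at indicated doses, or vehicle, for 24 or 72 h. Lysates (0.05 mg/lane) separated on 12% SDS-PAGE, blotted to nitrocellulose, blocked in 5% milk. Probed with anti-LC3, anti-p62 and anti-beclin-1, HRP secondary, chemiluminescent detection. Levels quantified relative to β-actin; three separate assays, mean ± SD.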

Bel-7402 [6] = test: Induction of autophagy in human Bel7402 cells assessed as upregulation of Beclin1 level at 1 to 5 uM after 24 to 72 hrs by Western blot analysis; type: functional, cell-based; method in brief: as §4
[7] = target: T2, Histone deacetylase (Homo sapiens); test: Inhibition of HDAC in human Bel7402 cells assessed as increase in acetylated alpha-tubulin expression incubated for 72 hrs by Western blot analysis; type: cell-based; method in brief: as §3
Bel-7402 [8] = test: Induction of apoptosis in human Bel7402 cells assessed as increase in cleaved PARP level at 1 uM after 72 hrs by Western blot analysis; type: functional, cell-based
Method in brief: (§5)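 Subconfluent Bel7402 cells (1.5 × 10^5/mL) exposed to vehicle or compound for 72 h, then lysed. Lysates (0.05 mg/lane) run on 12% SDS-PAGE, transferred to nitrocellulose, blocked in 5% nonfat milk. Probed for Bax, Bcl-2, cleaved caspase-3 and cleaved PARP, with HRP secondary and chemiluminescence. Levels normalized to β-actin; three separate assays, mean ± SD.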

Bel-7402 [9] = test: Induction of apoptosis in human Bel7402 cells assessed as decrease in Bcl-2 expression after 72 hrs by Western blot analysis; type: functional, cell-based; method in brief: as §5
L02 = test: Cytotoxicity against human LO2 cells after 72 hrs by MTT assay; type: functional, cell-based; details: L02, 72 h; method in brief: as §1
Bel-7402 [10] = test: Induction of apoptosis in human Bel7402 cells assessed as increase in cleaved PARP level at 5 uM after 72 hrs by Western blot analysis; type: functional, cell-based; method in brief: as §5
Bel-7402 [11] = test: Induction of autophagy in human Bel7402 cells assessed as downregulation of LC3-I level at 1 to 5 uM after 24 to 72 hrs by Western blot analysis; type: functional, cell-based; method in brief: as §4
[12] = Inhibition of PI3K/AKT/mTOR signaling in human Bel7402 cells assessed as reduction in AKT phosphorylation after 24 to 72 hrs by Western blot analysis; type: cell-based; method in brief: as §2
Bel-7402 [13] = test: Induction of autophagy in human Bel7402 cells assessed as accumulation of autophagic vacuoles at 5 uM after 24 hrs by acridine orange staining based fluorescence microscopic method; type: functional, cell-based
Method in brief: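 Bel7402 cells (10 000) cultured overnight, then exposed to compound at 1.0 or 5.0 μM, or vehicle. Stained with 1 mg/mL acridine orange for 15−20 min, then dye removed. Red versus green fluorescence viewed by fluorescence microscopy at 400×. Representative images from three independent experiments.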

Bel-7402 [14] = test: Effect on mTOR expression in human Bel7402 cells at 1 to 2.5 uM after 24 to 72 hrs by Western blot analysis; type: ADME, cell-based; details: bel-7402, 2.5 µM; method in brief: as §2
Bel-7402 [15] = test: Induction of apoptosis in human Bel7402 cells assessed as increase in cleaved caspase-3 level at 1 uM after 72 hrs by Western blot analysis; type: functional, cell-based; method in brief: as §5
Bel-7402 [16] = test: Induction of autophagy in human Bel7402 cells assessed as downregulation of p62 level at 1 to 5 uM after 24 to 72 hrs by Western blot analysis; type: functional, cell-based; method in brief: as §4

Chain of Histone deacetylase 3 (O15379 whole entry): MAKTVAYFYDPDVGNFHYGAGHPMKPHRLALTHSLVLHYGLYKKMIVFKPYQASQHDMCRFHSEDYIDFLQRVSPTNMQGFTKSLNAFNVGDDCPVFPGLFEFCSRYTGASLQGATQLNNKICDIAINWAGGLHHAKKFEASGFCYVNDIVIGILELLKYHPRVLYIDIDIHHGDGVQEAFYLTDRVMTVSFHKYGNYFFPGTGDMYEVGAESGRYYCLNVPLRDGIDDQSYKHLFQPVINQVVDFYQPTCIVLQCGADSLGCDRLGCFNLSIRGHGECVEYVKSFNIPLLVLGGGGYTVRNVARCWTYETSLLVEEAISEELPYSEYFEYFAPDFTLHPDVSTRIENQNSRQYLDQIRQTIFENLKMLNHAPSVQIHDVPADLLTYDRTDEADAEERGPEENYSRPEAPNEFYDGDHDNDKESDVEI

pIC50 (Histone deacetylase 8): < 6.00
pIC50 (Histone deacetylase 3): 6.83
inhibition [3]: Dose-dependent effect
inhibition [7]: Dose-dependent effect
Compound: COc1ccc(-c2nc(NCCCOc3ccc(/C=C/C(=O)NO)cc3OC)cc3c2[nH]c2ccccc23)cc1
Activity (Bel7402/5-FU): Active
Activity (Bel-7402 [1]): Non-Toxic
Activity (Bel-7402 [2]): 49.6%
Activity (Bel-7402 [4]): Active
Activity (Bel-7402 [5]): Active
Activity (Bel-7402 [6]): Active
Activity (Bel-7402 [8]): Active
Activity (Bel-7402 [9]): Dose-dependent effect
pIC50 (L02): < 4.60
Activity (Bel-7402 [10]): Active
Activity (Bel-7402 [11]): Active
inhibition [12]: Dose-dependent effect
Activity (Bel-7402 [13]): Active
Activity (Bel-7402 [14]): Non-Toxic
Activity (Bel-7402 [15]): Active
Activity (Bel-7402 [16]): Active
